pIC50: −log10 of the molar value.
Assays:
[1] = target: T1, 5-hydroxytryptamine receptor 1A (Rattus norvegicus, UniProt P19327); experiment: Inhibition of 8-OH DPAT bindign to rat hydroxytryptamine 1A receptor in hippocampal membranes
T1 sequence (P19327 whole entry): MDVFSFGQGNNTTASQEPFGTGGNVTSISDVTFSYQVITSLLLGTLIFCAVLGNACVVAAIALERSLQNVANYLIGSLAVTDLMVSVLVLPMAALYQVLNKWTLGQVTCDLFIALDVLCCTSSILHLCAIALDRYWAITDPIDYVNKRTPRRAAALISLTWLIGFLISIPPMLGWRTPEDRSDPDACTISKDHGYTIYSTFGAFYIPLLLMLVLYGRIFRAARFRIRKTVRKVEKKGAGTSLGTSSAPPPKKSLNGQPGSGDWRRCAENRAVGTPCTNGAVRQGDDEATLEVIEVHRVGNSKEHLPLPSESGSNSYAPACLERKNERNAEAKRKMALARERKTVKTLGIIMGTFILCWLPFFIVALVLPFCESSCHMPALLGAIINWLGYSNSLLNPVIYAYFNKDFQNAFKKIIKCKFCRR

D(2) dopamine receptor = D(2) dopamine receptor (Rattus norvegicus, UniProt P61169); experiment: Displacement of [3H]spiperone from dopamine D2 receptor of rat striatal membranes; assay type: cell membranes, Membrane
Method in brief: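 Rat striatal membranes (0.3–1.0 mg protein/mL) were incubated with 0.1 nM [3H]spiperone in Tris-HCl buffer (pH 7.1) containing 120 mmol/L NaCl, 5 mmol/L KCl, 1 mmol/L CaCl2, 1 mmol/L MgCl2 and 0.1% ascorbic acid, at 37 °C for 15 min. Bound ligand was separated by filtration with three ice-cold washes. Nonspecific binding was defined with 1 mmol/L (+)-butaclamol. IC50 (50% inhibition of binding) came from 5–10 concentrations, each in triplicate.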

D(2) dopamine receptor, sequence (P61169 whole entry): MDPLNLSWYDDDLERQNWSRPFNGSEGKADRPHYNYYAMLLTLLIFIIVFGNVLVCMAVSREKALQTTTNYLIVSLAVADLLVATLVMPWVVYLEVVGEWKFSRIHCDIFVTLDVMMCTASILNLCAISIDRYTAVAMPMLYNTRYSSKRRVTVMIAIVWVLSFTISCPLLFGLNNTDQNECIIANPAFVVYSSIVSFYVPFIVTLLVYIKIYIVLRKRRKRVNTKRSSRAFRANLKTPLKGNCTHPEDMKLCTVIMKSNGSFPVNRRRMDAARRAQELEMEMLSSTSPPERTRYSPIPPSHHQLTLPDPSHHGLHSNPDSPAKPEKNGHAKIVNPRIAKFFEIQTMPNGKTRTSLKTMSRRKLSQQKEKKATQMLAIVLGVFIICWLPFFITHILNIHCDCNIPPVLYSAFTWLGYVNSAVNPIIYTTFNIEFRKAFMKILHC

Row | pIC50 [1] | pIC50 (D(2) dopamine receptor) | Structure (SMILES)
1 | 9.00 | < 7.00 | COc1ccc2[nH]cc(CCCCN3CCN(c4ccc(OC(C)=O)cc4)CC3)c2c1
2 | 7.40 | 7.51 | COC(=O)c1ccc2[nH]cc(CCCCN3CCN(c4ccccc4)CC3)c2c1
3 | 7.62 | – | COc1ccc2[nH]cc(CCCCN3CCN(c4ccc(OC(=O)C(C)(C)C)cc4)CC3)c2c1
4 | 8.10 | < 7.00 | COC(=O)c1ccc2[nH]cc(CCCCN3CCN(c4ccc(OC)cc4)CC3)c2c1
5 | 7.70 | 7.49 | COc1ccc2[nH]cc(CCCCN3CCN(c4ccccc4)CC3)c2c1
6 | 8.70 | – | COCCOc1ccc(N2CCN(CCCCc3c[nH]c4ccc(OC)cc34)CC2)cc1
7 | 6.70 | < 7.00 | CCCCCOc1ccc2[nH]cc(CCCCN3CCN(c4ccc(OC)cc4)CC3)c2c1
8 | 9.10 | < 7.00 | CCOc1ccc(N2CCN(CCCCc3c[nH]c4ccc(OC)cc34)CC2)cc1
9 | 10.00 | 7.77 | NC(=O)c1ccc2[nH]cc(CCCCN3CCC(c4ccccc4)CC3)c2c1
10 | 9.30 | < 7.00 | NC(=O)c1ccc2[nH]cc(CCCCN3CCN(c4ccc5c(c4)CCO5)CC3)c2c1
11 | 7.22 | < 7.00 | COc1ccc2[nH]cc(CCCCN3CCN(c4cc(C)c(OC)c(C)c4)CC3)c2c1
12 | 9.52 | 7.01 | NC(=O)c1ccc2[nH]cc(CCCCN3CCN(c4ccccc4C(N)=O)CC3)c2c1
13 | 9.40 | < 7.00 | COc1ccc2[nH]cc(CCCCN3CCN(c4ccc5c(c4)CCO5)CC3)c2c1
14 | 9.30 | < 7.00 | COc1ccc(N2CCN(CCCCc3c[nH]c4ccc(OC(C)=O)cc34)CC2)cc1
15 | 10.00 | 8.92 | COc1ccccc1N1CCN(CCCCc2c[nH]c3ccc(C(N)=O)cc23)CC1
16 | 8.00 | 7.00 | COc1ccc2[nH]cc(CCCCN3CCN(c4ccc(OC)c(OC)c4)CC3)c2c1
17 | 7.70 | 6.95 | COC(=O)c1ccc2[nH]cc(CCCCN3CCC(c4ccccc4)CC3)c2c1
18 | 9.15 | < 7.00 | COc1c(Cl)cc(N2CCN(CCCCc3c[nH]c4ccc(C(N)=O)cc34)CC2)cc1Cl
19 | 7.52 | 6.66 | COc1ccc2[nH]cc(CCCCN3CCN(c4ccc(OCc5ccccc5)cc4)CC3)c2c1
20 | 10.00 | 8.15 | NC(=O)c1ccc2[nH]cc(CCCCN3CCN(c4ccccc4)CC3)c2c1

Row | pIC50 [1] | pIC50 (D(2) dopamine receptor) | Structure (SMILES)
21 | 9.70 | 8.21 | N#Cc1ccccc1N1CCN(CCCCc2c[nH]c3ccc(C(N)=O)cc23)CC1
22 | 7.05 | < 7.00 | COc1ccc(N2CCN(CCCCc3c[nH]c4ccc(OC5CCCC5)cc34)CC2)cc1
23 | 9.00 | 7.10 | Oc1ccc2[nH]cc(CCCCN3CCC(c4ccccc4)CC3)c2c1
24 | 9.70 | 7.40 | NC(=O)c1ccc2[nH]cc(CCCCN3CCN(c4ccc5c(c4)OCCO5)CC3)c2c1
25 | 7.40 | < 7.00 | O=C(O)c1ccc2[nH]cc(CCCCN3CCN(c4ccccc4)CC3)c2c1
26 | 8.70 | 6.52 | CCOc1ccc2[nH]cc(CCCCN3CCN(c4ccc(OC)cc4)CC3)c2c1
27 | 9.30 | 6.92 | COc1ccc2[nH]cc(CCCCN3CCN(c4ccc5c(c4)OCCO5)CC3)c2c1
28 | 10.00 | < 7.00 | CC(=O)Nc1ccc(N2CCN(CCCCc3c[nH]c4ccc(C(N)=O)cc34)CC2)cc1
29 | 9.70 | 6.81 | NC(=O)c1ccc2[nH]cc(CCCCN3CCN(c4ccc(O)cc4)CC3)c2c1
30 | 8.70 | < 7.00 | COc1ccc2[nH]cc(CCCCN3CCN(c4ccc5c(c4)CCCO5)CC3)c2c1
31 | 6.48 | < 7.00 | COc1ccc2[nH]cc(CCCCN3CCN(c4cc(OC)c(OC)c(OC)c4)CC3)c2c1
32 | 8.70 | 7.28 | COc1ccc2[nH]cc(CCCCN3CCN(c4ccc(O)cc4)CC3)c2c1
33 | 10.15 | 7.00 | COc1ccc(N2CCN(CCCCc3c[nH]c4ccc(C(N)=O)cc34)CC2)c(OC)c1
34 | 11.00 | 8.30 | N#Cc1c(F)cccc1N1CCN(CCCCc2c[nH]c3ccc(C(N)=O)cc23)CC1
35 | 8.52 | < 7.00 | COc1ccc2[nH]cc(CCCCN3CCN(c4ccc(NC(C)=O)cc4)CC3)c2c1
36 | 7.47 | < 7.00 | COc1ccc(N2CCN(CCCCc3c[nH]c4ccc(OCc5ccccc5)cc34)CC2)cc1
37 | 7.00 | 6.00 | O=C(O)c1ccc2[nH]cc(CCCCN3CCC(c4ccccc4)CC3)c2c1
38 | 8.40 | 7.00 | COc1ccc2[nH]cc(CCCCN3CCN(c4ccc5c(c4)OCO5)CC3)c2c1
39 | 9.05 | 7.55 | CCOCCOCCOc1cccc(N2CCN(CCCCc3c[nH]c4ccc(C(N)=O)cc34)CC2)c1C#N

Row | Structure (SMILES) | pIC50 [1] | pIC50 (D(2) dopamine receptor)
40 | COc1ccc2[nH]cc(CCCCN3CC=C(c4ccccc4)CC3)c2c1 | 7.70 | –
41 | COc1ccc2[nH]cc(CCCCN3CC=C(c4ccc(O)cc4)CC3)c2c1 | 9.40 | ~7.00
42 | Oc1ccc2[nH]cc(CCCCN3CC=C(c4ccccc4)CC3)c2c1 [ROXINDOLE] | 9.10 | 8.25
43 | COc1ccc(C2=CCN(CCCCc3c[nH]c4ccc(OC)cc34)CC2)cc1 | 9.22 | < 7.00
44 | COc1ccc2[nH]cc(CCCCN3CCN(c4ccc(O[Si](C)(C)C(C)(C)C)cc4)CC3)c2c1 | 7.15 | –
45 | Oc1ccc2[nH]cc(CCCCN3CCN(c4ccccc4)CC3)c2c1 | 9.10 | 8.38
46 | COc1ccc2[nH]cc(CCCCN3CC=C(c4ccc5c(c4)OCO5)CC3)c2c1 | 9.40 | < 7.00

Reference: ChEMBL document CHEMBL1138746, “Indolebutylamines as selective 5-HT(1A) agonists” (J Med Chem, 2004)
